MEX-5 binding – C. elegans MEX-5 TCR-2 RNA binding activity; AID 1832; Q9XUB2; MEX-5/FITC-TCR2 RNA binding, fluorescence polarization; hits give low values; activity score (negative = inhibition of binding), % at 10 µM; hit rate 0.38% among 300,000;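 active = inhibition past about -25% in most replicates, and total fluorescence under double the plate's negative control median, limit read from the data; inconclusive = replicates evenly split on the limit, or fluorescence at least double controls; inactive = too little inhibition in most replicates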;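 note: 0% = DMSO and -100% = 5 µM competing unlabeled TCR2 RNA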
Target sequence (Q9XUB2 whole entry, looked up): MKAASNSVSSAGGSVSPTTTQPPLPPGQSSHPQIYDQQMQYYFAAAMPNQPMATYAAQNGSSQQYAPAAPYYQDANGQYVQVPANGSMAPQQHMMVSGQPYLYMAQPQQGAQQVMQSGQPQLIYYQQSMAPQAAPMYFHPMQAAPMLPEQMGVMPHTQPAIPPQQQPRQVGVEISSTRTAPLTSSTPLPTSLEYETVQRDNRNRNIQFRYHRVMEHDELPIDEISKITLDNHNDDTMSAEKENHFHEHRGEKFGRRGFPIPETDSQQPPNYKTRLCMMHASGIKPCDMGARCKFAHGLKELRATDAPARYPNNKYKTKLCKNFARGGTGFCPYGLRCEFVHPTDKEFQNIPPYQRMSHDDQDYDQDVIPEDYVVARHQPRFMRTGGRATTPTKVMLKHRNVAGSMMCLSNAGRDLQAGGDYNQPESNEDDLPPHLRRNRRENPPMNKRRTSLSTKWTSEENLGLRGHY
EBV gp42 block – EBV gp42 inhibition | Q1HVG2 | Fluorescence polarization binding assay, mP read-out | inhibition, % (tested at 21.74 µM) | hit rate 0.42% among 220,000
Target sequence (Q1HVG2 whole entry, looked up): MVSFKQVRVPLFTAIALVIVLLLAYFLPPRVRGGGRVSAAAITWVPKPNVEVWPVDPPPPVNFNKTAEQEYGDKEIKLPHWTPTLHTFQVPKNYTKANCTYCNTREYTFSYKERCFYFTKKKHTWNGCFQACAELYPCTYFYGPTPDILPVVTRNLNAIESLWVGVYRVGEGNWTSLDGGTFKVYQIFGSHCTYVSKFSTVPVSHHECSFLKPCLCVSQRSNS
Runt-SMMHC FRET – blocks binding of human RUNX1 Runt domain to CBFb-SMMHC. Q01196+Q13951. Cerulean-Runt/Venus-CBFb-SMMHC FRET ratio 530/480, 1 h. inhibition, % at 20 µM. hit rate 0.74% among 220,000;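 active = mean inhibition across duplicate retests at 20 µM reaching about 50%, limit read from the data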;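 note: 0% = DMSO wells and 100% = wells with excess untagged CBFb-SMMHC; inhibitors lower the FRET ratio by blocking Runt binding to CBFb-SMMHC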
RanGTP-Impb inh – disruptors of Ran-importin-beta complex formation – biochemical, FRET, CFP-Ran, YFP-importin-beta, homogeneous, primary screen. cell-free CFP-Ran/YFP-importin-beta FRET ratio. inhibition, % (test concentration not listed). hit rate 1.1% among 300,000. AID 2216;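 active = more than half of the replicate wells show a fall in the fluorescence ratio signal beyond about 16%, limit read from the data, passing the limit was not always enough; inconclusive = exactly half of the replicate wells pass the set limit; inactive = fewer than half of replicates pass the limit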;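 note: 0% = DMSO wells and 100% = Ran loaded with GDP instead of GTP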
PKD1 kinase inh – inhibitors of human PKD1 kinase; Q15139; PKD1 kinase fluorescence polarization assay; AID 797; hit rate 0.056% among 200,000; inhibition, % (concentration not given with the values)
Runt-CBFb FRET – inhibitors of human RUNX1 Runt domain binding to CBFb; Q01196+Q13951; Cerulean-Runt/Venus-CBFb FRET ratio 530/480, 1 h; AID 1496; hit rate 0.46% among 220,000; inhibition, % at 20 µM;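 active = inhibition over about 50% at 20 µM in the single-dose screen, limit read from the data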;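 note: 0% = DMSO wells and 100% = excess unlabeled CBFb competitor control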
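Reagent – Venus-CBFb binding partner, 100 nM · Assay system – Cerulean-tagged RUNX1 Runt domain (FRET donor) fusion protein · Input – 100 nM per protein · Incubation – two 1 h room-temperature incubations shielded from light · Measured by – FRET fluorescence · Medium – Tris buffer pH 7.5 with salts and BSA · Benchmarks – unlabeled CBFb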
YIC FRET counter – counter-screen YIC FRET for RanGTP-importin-beta inhibitors | hit rate 40% among 1,000 | Purified YIC probe, intramolecular FRET ratio YFP/CFP | shares compounds with RanGTP-Impb inh | AID 435026 | IC50, µM;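 active = fitted half-maximal inhibitory concentration no more than tenfold above the top dose tested; inconclusive = flat fit with 30 to 70% activity, or poor fit; inactive = half-maximal concentration beyond tenfold above the top dose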
* = called active by the depositor; u = inconclusive; x = no result shown. Rows were chosen to be rich in hits. Some 2% of all compounds tested hit in one or more screens of this group. Cut-off read from the data, not from the text of the source, unless noted: active = inhibition above about 50%; inactive = the rest.

SMILES	MEX-5 binding	EBV gp42 block	Runt-SMMHC FRET	RanGTP-Impb inh	PKD1 kinase inh	Runt-CBFb FRET	YIC FRET counter
COC(=O)c1cc(C(=O)OC)[nH]n1	-2.3	-5.8	-2.7	20.0*	1.2	1.9	>50
CN1CCN(C(=O)c2cc3nc(-c4ccccc4)cc(C(F)(F)F)n3n2)CC1	-2.7	-23.9	1.7	21.7*	6.0	-2.6	>50
Cc1sc2nc(SCC(=O)NCc3ccco3)n(-c3ccccc3)c(=O)c2c1C	-0.5	-3.4	-1.9	22.7*	4.8	-1.6	>50
Cc1[nH]nc2c1C(c1ccoc1)C(C#N)=C(N)O2 (stereo not drawn)	-10.7	-13.8	x	20.9*	-0.8	x	>50
CCOCCCn1c(=N)c(C(=O)NCc2ccc3c(c2)OCO3)cc2c(=O)n3cccc(C)c3nc21	-2.3	-7.8	163.0*	29.2*	-13.8	60.5*	18*
Cc1ccc(/C=N/Nc2ccnc3cc(Cl)ccc23)c(C)c1	-0.2	-42.3	-20.7	-4.6	-0.3	-19.0	x
CCCCn1c(N)c(N(CCOC)C(=O)CCNC(=O)c2ccc(Br)cc2)c(=O)[nH]c1=O	-0.1	x	x	0.5	x	x	x
Cc1cc2oc3cc(NCCC4CCCN4C)ccc3c(=O)c2cc1C (stereo not drawn)	7.7	x	x	31.1*	x	x	8.89*
OCC(Cc1ccccc1)NCc1ccccc1C(F)(F)F (stereo not drawn)	2.9	-10.5	3.8	u	-2.6	-1.2	x
Cc1cc(Cl)ccc1C(=O)C1CCCN(C(=O)c2n[nH]c3c2CCCC3)C1 (stereo not drawn)	-2.5	-3.3	1.2	20.7*	-3.9	-1.9	>50
CCC(C(=O)NN1C(=O)c2ccccc2C1=O)c1ccccc1 (stereo not drawn)	-0.7	4.1	-0.3	1.8	2.0	2.3	x
CC(=O)Nc1cccc(C(=O)N/N=C/c2ccc(F)cc2)c1	2.4	-1.4	0.1	22.3*	-4.4	-2.0	>50
CCc1ccc(-n2cc(-c3ccc([N+](=O)[O-])cc3)[nH]c2=S)cc1	0.3	-10.3	-1.6	-2.1	-10.0	7.1	x
COc1ccc(Cn2c(N)c(C#N)c3nc4ccccc4nc32)cc1OC	-9.5	-12.0	4.4	11.0	-3.2	11.5	x
O=c1c2ccccc2[nH]c2ccccc12	0.4	0.3	82.9*	19.1*	5.6	120.1*	49.1*
Cc1ccccc1/C=N/Nc1ccnc2cc(Cl)ccc12	-2.0	-35.3	-33.7	23.4*	-5.3	-22.8	>50
COC(=O)C1=CN(C)C=C(C(=O)OC)C1c1ccc(O)c(OC)c1	-0.3	-18.2	31.8	8.9	14.5	11.8	x
CCOc1ccc2nc(SCC(=O)NCc3ccc4c(c3)OCO4)[nH]c2c1	1.9	-0.9	4.4	29.7*	-0.5	2.0	>50
Clc1ccc(/C=C/c2ncc3ccccn23)cc1	3.1	-7.5	x	23.8*	-6.6	x	2.54*
CCNC(=O)/C(C#N)=C/c1c(N2CCCCCC2)nc2ccccn2c1=O	0.1	x	x	1.3	x	x	x
CN(C)c1ccc(/C=C(\NC(=O)c2ccccc2)C(=O)NCc2ccncc2)cc1	1.2	x	x	23.4*	x	x	>50
CCn1cc(Br)c(C(=O)Nc2cccc(Cl)c2)n1	-2.6	-11.2	0.9	2.1	-13.2	1.3	x
COc1ccc(NC(=O)c2ccc(COc3ccccc3Br)o2)cc1OC	-0.5	-23.5	-0.6	4.4	1.2	-8.1	x
Cc1cc2oc(=O)cc(CN3CCN(C/C=C/c4ccccc4)CC3)c2cc1O	-1.4	-17.6	-7.1	-1.6	-4.3	0.8	x
Cc1c(O)c(CN2CCCCC2)cc2c3c(c(=O)oc12)CCC3	0.6	7.7	58.5*	36.8*	6.1	90.1*	13.9*
SMILES	MEX-5 binding	EBV gp42 block	Runt-SMMHC FRET	RanGTP-Impb inh	PKD1 kinase inh	Runt-CBFb FRET	YIC FRET counter
CCOC(=O)C1=C(N)OC2=C(C(=O)CCC2)C1c1sccc1C (stereo not drawn)	0.4	-12.2	-2.6	23.2*	5.7	-2.3	>50
O=S(=O)(Cc1ccc(Cl)cc1)Nc1ccc2c(c1)OCO2	-0.2	-12.8	28.0	19.0*	-6.2	-1.0	>50
Cc1ccc2c(NC(=O)c3ccc(Br)o3)cccc2n1	-0.7	x	x	u	x	x	x
Cc1ccc(NC(=O)C2CCN(S(=O)(=O)c3ccc(Cl)c(C(F)(F)F)c3)CC2)nc1	0.9	x	x	20.1*	x	x	>50
Nc1nc(CSc2nnnn2-c2ccc(Cl)cc2)nc(N2CCOCC2)n1	-0.5	9.2	-3.5	20.0*	-11.1	-3.6	>50
Cc1ccc(OCC(=O)NCCNC(=O)c2ccc(C)nc2)cc1	0.0	x	x	20.9*	x	x	>50
Cc1cccc(C)c1NC(=O)/C(C#N)=C/c1cccs1	-1.4	-38.1	-0.2	1.0	-0.7	-0.7	x
CC1=C(C(=O)OCC2CCCO2)C(c2ccccc2OC(C)C)C2=C(CC(c3ccco3)CC2=O)N1 (stereo not drawn)	0.8	-10.4	102.7*	27.6*	-5.1	42.9	6.92*
CC(=O)c1ccc(-c2cccs2)s1	2.4	-3.9	142.6*	18.6*	-0.4	78.4*	28.9*
O=C(O)COc1ccc(F)cc1Br	1.8	-8.8	-0.5	25.5*	x	1.1	>50
COc1cc(=O)[nH]c(SCC(=O)Nc2nc3c(s2)CCCC3)n1	1.5	x	x	-3.2	x	x	x
CCOC(=O)N1CCN(S(=O)(=O)N2CCCC(C(=O)NCc3ccc(OC)cc3)C2)CC1 (stereo not drawn)	-0.4	x	x	1.1	x	x	x
c1csc(-c2ccn[nH]2)c1	0.4	-8.3	-1.6	5.3	x	1.2	x
Cc1oc(-c2cccc(Cl)c2)nc1CS(=O)(=O)CC(=O)NC1CCCC1	-0.9	x	x	-0.3	x	x	x
CCN(c1ccccc1)S(=O)(=O)c1ccc(OC)c(NC(=O)C2CC(=O)N(Cc3ccccc3)C2)c1 (stereo not drawn)	-9.7	-7.2	-2.8	3.7	x	-3.8	x
Cc1ccc(Cl)cc1-n1c(=O)cc(N2CC(C)OC(C)C2)[nH]c1=O (stereo not drawn)	-0.8	-9.1	-5.7	56.2*	3.2	0.3	>50
COCCCn1c(=N)c(C(=O)NCc2ccc3c(c2)OCO3)cc2c(=O)n3ccccc3nc21	-9.1	-9.7	172.3*	36.0*	-5.3	79.0*	24.9*
COc1ccc2c(C=O)cn(C)c2c1	0.8	-15.1	-2.8	-1.0	-5.5	-1.7	x
CC1(OC(=O)c2cccs2)C(=O)C=C2C=C(C3CC3)OC=C2C1=O (stereo not drawn)	-20.4	x	x	11.9	x	x	x
COC(=O)C1C(=O)C2=C(CC1C)NC(C)=C(C(=O)OC(C)C)C2c1ccc(OC)c(O)c1 (stereo not drawn)	-1.1	2.9	4.5	-1.6	11.9	0.1	x
NS(=O)(=O)c1cccc(NC(=O)CCCNC(=O)c2ccc(Cl)cc2)c1	1.5	x	x	-1.6	x	x	x
Cc1sc(NC(=O)c2ccccc2)c(C#N)c1-c1ccccc1	-0.3	-13.7	2.5	39.1*	-8.7	1.9	>50
CCCCOCCCNC(=O)C1c2ccccc2Oc2ccccc21	-0.1	x	x	2.4	x	x	x
